UBC13 inh: inhibitors of human UBC13 polyubiquitin chain formation. TR-FRET. hit rate 0.47% among 330,000. AID 485273. P61088. inhibition, % at 20 µM; in the data active = inhibition above about 45%, passing the limit was not always enough
MEKK3 PB1 HTS: raises or lowers MEK5 binding to the human MEKK3 PB1 domain; binding response (% of control), % at 10 µM; Q99759; hit rate 1.4% among 290,000; AID 1529; bead-based flow cytometry, Alexa488-MEK5 binding to MEKK3; actives lie on both sides; 0 = blocked by unlabeled MEK5, 100 = vehicle;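 active = binding response more than 3 SD above or below the average of its plate-row segment, actives on both sides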;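 note: Alexa488 bead fluorescence after subtracting the streptavidin-only scavenger bead signal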
Target sequence (Q99759 whole entry, looked up, the tested form may be a part): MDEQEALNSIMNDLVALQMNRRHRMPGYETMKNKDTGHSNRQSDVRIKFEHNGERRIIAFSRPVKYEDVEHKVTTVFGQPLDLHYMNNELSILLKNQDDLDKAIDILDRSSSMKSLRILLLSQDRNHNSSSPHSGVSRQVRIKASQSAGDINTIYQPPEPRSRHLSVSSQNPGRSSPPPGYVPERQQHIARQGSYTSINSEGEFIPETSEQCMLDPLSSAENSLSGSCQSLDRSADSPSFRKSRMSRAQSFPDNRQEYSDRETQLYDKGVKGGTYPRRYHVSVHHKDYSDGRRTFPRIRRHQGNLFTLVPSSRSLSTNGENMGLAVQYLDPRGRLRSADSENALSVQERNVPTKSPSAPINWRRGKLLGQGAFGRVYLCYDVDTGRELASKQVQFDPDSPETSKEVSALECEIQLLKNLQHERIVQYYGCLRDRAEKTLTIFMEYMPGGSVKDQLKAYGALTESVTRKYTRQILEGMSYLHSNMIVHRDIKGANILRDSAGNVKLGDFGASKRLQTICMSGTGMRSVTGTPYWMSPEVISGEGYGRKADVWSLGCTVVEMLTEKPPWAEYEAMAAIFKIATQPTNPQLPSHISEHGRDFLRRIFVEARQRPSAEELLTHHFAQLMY
PREPL inh: inhibitors of human prolyl oligopeptidase-like enzyme PREPL | Q4J6C6 | recombinant PREPL, fluorescence polarization activity-based probe | inhibition, % at 5.96 µM | hit rate 0.68% among 320,000; in the data active = inhibition above about 43%;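 note: 0% = enzyme with DMSO and 100% = wells lacking enzyme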
MEKK2wt PB1 HTS: raises or lowers MEK5 binding to wildtype human MEKK2 PB1 domain | Q9Y2U5 | bead flow cytometry, Alexa488-MEK5 binding to MEKK2 WT; actives lie on both sides | binding response (% of control), % at 10 µM | hit rate 1.1% among 290,000; in the data active = binding response below about 67% or above about 130%
MEKK2 mut-MEK5: signal of MEK5 binding to mutant human MEKK2 PB1 domain; bead flow cytometry, Alexa488-MEK5 binding to MEKK2 mutant; percent response, % at 10 µM; hit rate 0.35% among 290,000; AID 1530; in the data active = percent response above about 24%, passing the limit was not always enough
Apaf-1 inh: inhibitors of human Apaf-1 apoptosome. reconstituted apoptosome caspase-3 activity, DEVD-Rh110 fluorescence. inhibition, % at 20 µM. hit rate 0.71% among 330,000; active = inhibition of at least 40% at 20 µM;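 note: plate controls were DMSO wells for no effect and DEVD-CHO caspase inhibitor wells for full effect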
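Material: cell-free apoptosome with Apaf-1, procaspase-3 and caspase-9; Buffer or medium: Hepes pH 7.5 with detergent and BSA; Reagent: cytochrome c trigger plus (Z-DEVD)2-Rh110 caspase-3 substrate; Times: compound with Apaf-1, dATP, procaspase-3 30 min, then 50 min reaction, room temperature; Technique: Rh110 fluorescence intensity.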
* hit, by the source's call; [ ] = another dose, or the depositor's remark. Only some compounds are listed: those with a hit (about 3.1% of all), similar ones and a draw of the others.

What do the screens show for `O=C(Nc1ccc2nc(-c3ccco3)c(-c3ccco3)nc2c1)N1CCCCCC1`?
UBC13 inh: 27.0; MEKK3 PB1 HTS: 89.0; PREPL inh: 75.0*; MEKK2wt PB1 HTS: 80.0; MEKK2 mut-MEK5: -5.0; Apaf-1 inh: 57.3*

What do the screens show for `Cc1ccccc1OCC(O)CN(Cc1ccccc1O)C1CCCCC1` (centres undefined)?
UBC13 inh: 16.6; MEKK3 PB1 HTS: 100.0; PREPL inh: 31.2; MEKK2wt PB1 HTS: 99.0; MEKK2 mut-MEK5: -2.0; Apaf-1 inh: 23.5

Results for CCn1c(C)c(C)c2cc(C(=O)NCCCN3CCCCC3)ccc21 ?
UBC13 inh: 20.3; MEKK3 PB1 HTS: 103.0; PREPL inh: 8.2; MEKK2wt PB1 HTS: 1.0*; MEKK2 mut-MEK5: 31.0*; Apaf-1 inh: 12.4

What do the screens show for `Cc1ccc(NC(=S)N/N=C/c2c(C)[nH]c3ccccc23)cc1`?
UBC13 inh: 22.6; MEKK3 PB1 HTS: 110.0; PREPL inh: 36.5; MEKK2wt PB1 HTS: 38.0*; MEKK2 mut-MEK5: 50.0; Apaf-1 inh: 10.4

How did COc1cccc2c(Nc3ccccc3C)cc(C)nc12 do in these assays?
UBC13 inh: 1.4; MEKK3 PB1 HTS: 104.0; PREPL inh: 9.7; MEKK2wt PB1 HTS: 121.0; MEKK2 mut-MEK5: 11.0; Apaf-1 inh: -8.5

How did O=C(NCC(=O)N1CCN(c2ccccc2)CC1)c1cccs1 do in these assays?
UBC13 inh: -4.6; MEKK3 PB1 HTS: 100.0; PREPL inh: 9.2; MEKK2wt PB1 HTS: 100.0; MEKK2 mut-MEK5: -3.0; Apaf-1 inh: -1.2

How did O=C1NC(=O)[C@@H]2C3c4ccccc4C=CN3[C@H](C(=O)c3cccs3)[C@H]12 (some centres undefined) do in these assays?
UBC13 inh: -7.8; MEKK3 PB1 HTS: 114.0; PREPL inh: 14.4; MEKK2wt PB1 HTS: 106.0; MEKK2 mut-MEK5: 16.0; Apaf-1 inh: 47.4*

Results for Cc1c(C(=O)N2CCN(S(=O)(=O)c3cc(F)ccc3F)CC2)oc2ccccc12 ?
UBC13 inh: -6.6; PREPL inh: 13.2; Apaf-1 inh: 13.0

How did CCN(CC(=O)Nc1ccccc1OC)C(=O)CN1C(=O)NC(C)(c2ccccc2)C1=O (centres undefined) do in these assays?
UBC13 inh: 14.0; PREPL inh: 12.5; Apaf-1 inh: 49.5*

What do the screens show for `O=C1OC(Nc2nc(-c3ccc(F)cc3)cs2)c2ccccc21` (centres undefined)?
UBC13 inh: -3.5; MEKK3 PB1 HTS: 102.0; MEKK2wt PB1 HTS: 99.0; MEKK2 mut-MEK5: -6.0; Apaf-1 inh: 12.9

Results for S=C(Nc1ccc(Cl)cc1)NC1CCCCC1 ?
UBC13 inh: 8.8; MEKK3 PB1 HTS: 102.0; PREPL inh: 10.2; MEKK2wt PB1 HTS: 101.0; MEKK2 mut-MEK5: 4.0; Apaf-1 inh: -1.1

How did O=C(Nc1cccnc1Cl)c1cc2c(s1)-c1ccccc1OC2 do in these assays?
UBC13 inh: 25.9; MEKK3 PB1 HTS: 98.0; PREPL inh: -8.1; MEKK2wt PB1 HTS: 96.0; MEKK2 mut-MEK5: 0.0; Apaf-1 inh: 1.5

What do the screens show for `CC1(C)OC(=O)C(=Cc2ccc(-c3ccc(S(N)(=O)=O)cc3)o2)C(=O)O1`?
UBC13 inh: -7.1; MEKK3 PB1 HTS: 2.0*[inhibitor]; PREPL inh: 12.2; MEKK2wt PB1 HTS: 2.0*[inhibitor]; MEKK2 mut-MEK5: -42.0; Apaf-1 inh: -0.8

What do the screens show for `Cc1ccc2c(c1)C=CC(C)(C)S2=O` (centres undefined)?
UBC13 inh: -17.1; MEKK3 PB1 HTS: 130.0*; PREPL inh: 13.6; MEKK2wt PB1 HTS: 101.0; MEKK2 mut-MEK5: 2.0; Apaf-1 inh: -20.2

Results for O=[N+]([O-])c1ccc(N/N=C/c2ccc[nH]2)cc1 ?
MEKK3 PB1 HTS: 83.0; PREPL inh: 29.6; MEKK2wt PB1 HTS: -1.0*; MEKK2 mut-MEK5: 5.0

How did O=[N+]([O-])c1cccc(/C=C/c2ccncc2)c1 do in these assays?
UBC13 inh: -0.2; MEKK3 PB1 HTS: 93.0; PREPL inh: 28.1; MEKK2wt PB1 HTS: 93.0; MEKK2 mut-MEK5: -15.0; Apaf-1 inh: -1.2

What do the screens show for `CC(C(=O)O)N1C(=O)/C(=C/C=C/c2ccco2)SC1=S` (centres undefined)?
UBC13 inh: 35.3; MEKK3 PB1 HTS: 98.0; PREPL inh: 12.0; MEKK2wt PB1 HTS: 96.0; MEKK2 mut-MEK5: -1.0; Apaf-1 inh: 47.0*

What do the screens show for `N=C1CCC(=N)c2c1c(O)c1ccccc1c2O`?
UBC13 inh: -85.5; MEKK3 PB1 HTS: 99.0; PREPL inh: 41.0; MEKK2wt PB1 HTS: 94.0; MEKK2 mut-MEK5: -9.0; Apaf-1 inh: 77.4*

Results for COc1ccc(C(CCNCc2ccc(OC(C)C)cc2)C(C)C)cc1 (centres undefined) ?
UBC13 inh: 36.8; MEKK3 PB1 HTS: 102.0; PREPL inh: -38.6; MEKK2wt PB1 HTS: 126.0; MEKK2 mut-MEK5: 15.0; Apaf-1 inh: 6.7

How did CCN(CC)S(=O)(=O)c1cc(NC(=O)CNc2c(C)n(C)n(-c3ccccc3)c2=O)ccc1C do in these assays?
UBC13 inh: -2.5; MEKK3 PB1 HTS: 108.0; PREPL inh: 4.7; MEKK2wt PB1 HTS: 106.0; MEKK2 mut-MEK5: 4.0; Apaf-1 inh: 2.9

Results for CN1CCN(c2ccc(NC(=S)NC(=O)c3cccc4c(Br)cccc34)cc2)CC1 ?
UBC13 inh: 36.0; MEKK3 PB1 HTS: 106.0; PREPL inh: 27.1; MEKK2wt PB1 HTS: 173.0*; MEKK2 mut-MEK5: 22.0; Apaf-1 inh: 37.5

What do the screens show for `Cc1cc(/C=N/NC(N)=S)c(C)n1-c1ccc(Cl)cc1`?
UBC13 inh: -27.6; MEKK3 PB1 HTS: 92.0; PREPL inh: 28.5; MEKK2wt PB1 HTS: 95.0; MEKK2 mut-MEK5: -3.0; Apaf-1 inh: 18.2

What do the screens show for `COc1ccccc1C(=O)Nc1ccc2nc(SCC(=O)N(C)C)sc2c1`?
UBC13 inh: 5.3; MEKK3 PB1 HTS: 102.0; PREPL inh: 15.1; MEKK2wt PB1 HTS: 98.0; MEKK2 mut-MEK5: 1.0; Apaf-1 inh: 7.8

How did CC1CCCN(CCCNC(=O)c2cc3c(Cl)nc4ccccc4c3s2)C1 (centres undefined) do in these assays?
UBC13 inh: 30.1; MEKK3 PB1 HTS: 106.0; PREPL inh: -22.3; MEKK2wt PB1 HTS: 189.0*; MEKK2 mut-MEK5: 54.0*; Apaf-1 inh: 16.1

What do the screens show for `COc1cc2c(cc1NC(=O)CN1C(=O)NC3(CCc4ccccc43)C1=O)oc1ccccc12` (centres undefined)?
UBC13 inh: 4.4; MEKK3 PB1 HTS: 112.0; PREPL inh: -13.3; MEKK2wt PB1 HTS: 10.0*; MEKK2 mut-MEK5: -4.0; Apaf-1 inh: 17.9

Results for Cc1cc(NS(=O)(=O)c2ccc(Nc3nc(-c4sc(C)nc4C)cs3)cc2)no1 ?
MEKK3 PB1 HTS: -1.0*[inhibitor]; MEKK2wt PB1 HTS: -2.0*[inhibitor]; MEKK2 mut-MEK5: -22.0

Results for CC1=NN(c2ccc(Br)cc2)C(=O)/C1=C/c1ccc(-c2ccccc2C(=O)O)o1 ?
UBC13 inh: -35.1; MEKK3 PB1 HTS: 101.0; PREPL inh: 1.2; MEKK2wt PB1 HTS: 101.0; MEKK2 mut-MEK5: 7.0; Apaf-1 inh: 77.6*

What do the screens show for `COc1cc(C(O)CO)ccc1OS(=O)(=O)O` (centres undefined)?
UBC13 inh: -13.5; PREPL inh: 0.0; Apaf-1 inh: -3.6

Compound activity: PubChem BioAssay, several laboratories
